M5 PAM – positive allosteric modulators of human muscarinic M5 receptor; CHO-K1 hM5, Fluo-8 calcium, ACh EC20 PAM; 0% = ACh EC20, 100% = ACh EC100; activation, % at 3 µM; 360,000 tested, 0.3% active;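 active = activation above the run cutoff, the mean activation of all test compounds plus 3 SD, cut at about 18% in these data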
Target sequence (P08912 whole entry, looked up): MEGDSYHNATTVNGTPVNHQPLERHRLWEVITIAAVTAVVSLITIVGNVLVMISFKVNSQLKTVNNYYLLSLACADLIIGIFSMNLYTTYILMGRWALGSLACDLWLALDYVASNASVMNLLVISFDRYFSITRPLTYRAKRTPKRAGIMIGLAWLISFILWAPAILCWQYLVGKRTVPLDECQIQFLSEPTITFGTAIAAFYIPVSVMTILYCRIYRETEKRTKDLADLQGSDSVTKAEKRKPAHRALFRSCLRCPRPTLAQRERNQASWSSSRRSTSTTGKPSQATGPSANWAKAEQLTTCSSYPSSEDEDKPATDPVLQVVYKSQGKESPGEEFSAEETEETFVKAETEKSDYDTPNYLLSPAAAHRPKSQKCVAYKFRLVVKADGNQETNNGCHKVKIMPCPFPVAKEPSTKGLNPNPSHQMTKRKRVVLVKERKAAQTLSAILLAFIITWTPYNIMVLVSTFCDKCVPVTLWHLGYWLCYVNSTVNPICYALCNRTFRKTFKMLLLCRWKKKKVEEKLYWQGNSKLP
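System – CHO-K1 hM5 cells · Compound – 3 µM, single dose · Incubation – compound preincubation 140 s before EC20 acetylcholine addition · Technique – Fluo-8 calcium fluorescence · Measure – Max/basal fluorescence ratio as % of EC20–EC100 ACh window · Benchmarks – low control EC20 acetylcholine (0%), high control EC100 acetylcholine (100%) · Replication – singlicate, one well per test compound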
M1 ag – human M1 muscarinic receptor agonism. P11229. CHO-K1 hM1, Fluo-8 calcium fluorescence, agonist mode; 0% DMSO, 100% acetylcholine EC100. activation, % at 3 µM. 360,000 tested, 0.33% active;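 active = activation above the run's mean compound activation plus 3 SD, cut at about 16% in these data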;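 also: peak over basal fluorescence ratio within a 140 s kinetic read after compound addition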
CHRM1 PAM – human CHRM1 positive allosteric modulation; CHO-K1 hM1, Fluo-8 calcium fluorescence, ACh EC20; 0% = ACh EC20, 100% = maximal ACh; activation, % at 3 µM; 360,000 tested, 0.088% active; in the data active = activation above about 19%, passing the limit was not always enough
CHRM5 antagonist – antagonists of human muscarinic M5 receptor (CHRM5) | CHO-hM5 cells, Fluo-8 calcium fluorescence, ACh EC80 | P08912 | AID 624040 | inhibition, % at 3 µM | 360,000 tested, 0.59% active;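 active = inhibition above a per-plate cutoff, the mean of that plate's test compounds plus 3 SD, cut at about 27% in these data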
M1 antag – antagonists of human M1 muscarinic receptor | CHO-K1 hM1, Fluo-8 calcium fluorescence, ACh EC80 antagonist | 360,000 tested, 1.3% active | inhibition, % at 3 µM | P11229;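 active = percent inhibition above its own plate's cutoff, namely the mean of that plate's compound wells plus 3 SD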;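 also: peak over basal fluorescence ratio during 140 s after agonist addition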
CHRM5 agonist – CHRM5 agonism in calcium assay | CHO-K1 hM5 cells, Fluo-8 calcium fluorescence; 0% DMSO wells, 100% maximal acetylcholine response | activation, % at 3 µM | 360,000 tested, 0.19% active | AID 624037;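 active = activation above the run's mean over test compounds plus 3 SD, cut at about 23% in these data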;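 also: signal is peak over basal fluorescence ratio across the kinetic read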
Of the large screens only hits and unclear results are named; the others gave an inactive call. An excerpt weighted towards active compounds, which were near 2% of everything screened.

Cc1cccc[n+]1CC(=O)Nc1ccc([N+](=O)[O-])cc1Cl	M1 antag 36
Cc1sc2ncnc(N3CCC(C(=O)N(C)CC(=O)Nc4ccccc4Cl)CC3)c2c1C	none
COc1cc(C(=O)NC(=S)NCc2ccncc2)cc(OC)c1OC	none
COc1ccc(-c2c(Sc3ccccc3)c3cc(-c4ccc(OC)c(F)c4)ccc3n2C)cc1	none (no result: M1 ag, CHRM1 PAM, M1 antag)
CCCCCC(C)NC(=O)CN1C(=O)NC(C)(c2ccc3ccccc3c2)C1=O (stereo not given)	M1 ag 18
Cc1cc(OCC(=O)Nc2ccc(CN3CCCCC3)cc2)ccc1Cl	M1 antag 50
N#CCCN(C(=O)COC(=O)c1ccc(CNS(=O)(=O)c2ccc(F)c(Cl)c2)cc1)c1ccc(F)cc1	M1 antag 79
COc1ccc(C(CC(=O)c2ccccc2)S(=O)(=O)c2ccc(C)cc2)cc1 (stereo not given)	none
CCOC(=O)[C@]12CCCC=C1N(Cc1ccco1)C(=O)[C@H](CC(=O)N1CCN(C(=O)c3ccco3)CC1)C2	none (no result: M1 ag, CHRM1 PAM, M1 antag)
CCNC(=O)C1(C)CCN(C(=O)c2ccc(OC)cc2)C1 (stereo not given)	none
O=C(Nc1ccc(Cl)cc1)N(C1=NCCC1)c1ccc(OC(F)F)cc1	CHRM5 antagonist 27
Cc1ccc([C@@H]2CC(=O)[C@@H]3CN(S(=O)(=O)c4ccc(C)cc4)[C@H](c4ccccc4)C[C@@H]3N2S(=O)(=O)c2ccc(C)cc2)cc1	none
CCOc1cc(C2NC(=O)NC(C)=C2C(=O)OCC2CCCCC2)ccc1O (stereo not given)	CHRM5 antagonist 29
Cc1ccc(S(=O)(=O)N2C[C@H]3C(=O)C[C@@H](c4ccccc4)N(S(=O)(=O)c4ccc(C)cc4)[C@H]3C[C@H]2c2cccs2)cc1	none
CCOC(=O)Cc1csc(NC(=O)c2cc(-c3ccncc3)nc3ccccc23)n1	M1 antag 36
Cc1c(C(C)C)c(=O)n(-c2ccc(S(=O)(=O)NCc3ccccc3)cc2)n1C	M1 antag 34
COc1cc(NC(=O)c2ccno2)cc(C(=O)Nc2cccc(C(F)(F)F)c2)c1	M1 antag 31
O=C(NC(NNc1ccc([N+](=O)[O-])cc1)(C(F)(F)F)C(F)(F)F)c1ccc(Cl)cc1	CHRM5 antagonist 27, M1 antag 34
CCN1CCN(c2ccc(NC(=O)c3ccc(Cl)c(N4CCCC4=O)c3)cc2)CC1	M1 antag 23.4
CC1CCN(C(=O)CN(CCc2ccccc2)S(C)(=O)=O)CC1	none
S=c1nc2c(n[nH]1)c1ccccc1n2CCc1ccccc1	M1 ag 20
COc1ccc(C2NN=C(c3ccc(C)cc3)S2)cc1 (stereo not given)	none
CCCCNC(=S)N(C)/N=C/c1ccc(OCC(=O)Nc2c(C)cc(C)cc2C)c(OC)c1	none
Cc1cc(C=O)c(C)n1-c1ccc(N2CCCCC2)c([N+](=O)[O-])c1	none
Cn1nc(C(C)(C)C)cc1C(=O)NCc1cc(F)cc2c1OCOC2	CHRM5 antagonist 29, M1 antag 41
FC(F)Sc1ccc(NC(=S)N2CCN(c3ccccn3)CC2)cc1	M1 antag 22
CC(C)[C@@H]1CC2=C(C(=O)OC(C)(C)O2)[C@H](CCc2ccccc2)O1	none (no result: M1 ag, CHRM1 PAM, M1 antag)
CCc1nn2c(=O)c(S(=O)(=O)Nc3ccc(Cl)cc3)c(C)nc2s1	none
O=C(COC(=O)c1ccc(F)c(S(=O)(=O)N2CCOCC2)c1)NCCc1ccc(F)cc1	none
CC(C)CN(C(=O)CCNC(=O)c1ccc(Cl)cc1)C1CCS(=O)(=O)C1 (stereo not given)	M5 PAM 18
OC(CNCCNc1ncccc1C(F)(F)F)Cn1ccc2ccccc21 (stereo not given)	M1 ag 20
Nc1c(N(CCC2=CCCCC2)C(=O)Cc2ccc(F)cc2)c(=O)[nH]c(=O)n1Cc1ccccc1	M1 ag 19
CCOC(=O)Cc1csc(NC(=O)c2cccnc2)n1	none
Cc1ccc(S(=O)c2ccc([N+](=O)[O-])c3nonc23)cc1 (stereo not given)	CHRM5 agonist 40
Cc1cc(C)n(-c2nc(NC(C)(C)C)nc(NC(C)(C)C)n2)n1	none
S=c1[nH]nc(CN2CCCCC2)n1Cc1ccccc1	M1 antag 43
CC1(c2ccc(Cl)cc2)NC(=O)N(CC(=O)Nc2cccnc2Cl)C1=O (stereo not given)	M1 ag 22
Cc1cccc(N(CC(=O)N2CCN(C)CC2)S(=O)(=O)c2ccccc2)c1	none
O=C(Nc1cccc(C(=O)O)c1)/C(=C/c1ccc2c(c1)OCO2)NC(=O)c1cccc(Br)c1	CHRM5 antagonist 28
O=C(c1ccoc1)N1CCC2(CCCN(Cc3ccc(F)c(F)c3)C2)C1 (stereo not given)	M1 antag 55
Cc1c(NC(=O)Nc2cc(Cl)ccc2Cl)c(=O)n(-c2ccccc2)n1C	CHRM5 antagonist 29
Cc1cc(NC(=O)CCC(=O)N(Cc2ccco2)C(C(=O)NC2CCCC2)c2ccccc2F)no1 (stereo not given)	none
O=C(c1ccccc1F)N1CCN(c2cccc(C(F)(F)F)c2)CC1	none
COc1ccc(CN(C)c2ccc(S(=O)(=O)N3CCN(C)CC3)cc2[N+](=O)[O-])cc1OC	M1 antag 43
COCCOC(=O)c1c(N)n(CCCN2CCOCC2)c2nc3ccccc3nc12	M5 PAM 19
Cc1c(NC(=O)c2cc(C(C)C)on2)c(=O)n(-c2ccccc2)n1C	M1 antag 36
CCCCOc1cccc(C(=O)Nc2ccc(N3CCN(CC)CC3)cc2)c1	CHRM5 antagonist 38.8, M1 antag 75.2
Cc1csc(NC(=O)c2cc(-c3ccccc3)nc3ccccc23)n1	CHRM5 antagonist 28
O=C(Cc1nc(-c2ccc([N+](=O)[O-])cc2)cs1)Nc1ccccc1	M1 ag 18
CN(C)CCn1c2c(c(SCC(=O)Nc3ccccc3)nc1=O)CCCC2	none
O=C(NCc1cccnc1)c1csc([C@@H]2C[C@H](O)[C@@H](CO)O2)n1	none
C=CCOc1cccc(C(=O)N(C)C2CCCN(Cc3ccccc3F)C2)c1 (stereo not given)	none
CC(C)(C)CNC(=O)C1(C)CCN1C(=O)Cc1ccc(-c2ccccc2)cc1 (stereo not given)	none
CCCCOc1ccc(C(O)(CCN2CCOCC2)c2ccccc2)cc1 (stereo not given)	none

Screening data: PubChem, The Scripps Research Institute Molecular Screening Center
